Assay results as given in ChEMBL document CHEMBL1122480, “Synthesis and pharmacological studies of 4,4-disubstituted piperidines: a new class of compounds with potent analgesic properties” (J Med Chem, 1983).

What was measured:
[1] = system: Mus musculus; assay: 5 HTP (5-hydroxytryptophan) antagonism in mouse 0.5 hr after subcutaneous administration (0.003-0.1 dose range).; assay type: functional; settings: sc
Method in brief: (§1)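 Mice received drug sc over the stated dose range, then DL-5-hydroxytryptophan to induce head twitches. ED50 is the dose that cut the mean number of head twitches by 50% versus a saline-treated control group (N = 5-10). It was estimated graphically by the Litchfield method.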

[2] = system: Mus musculus; assay: Analgesic activity using PQW test, oral administration; assay type: functional
Method in brief: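 Oral drug in mice, followed by phenylbenzoquinone-induced writhing. Analgesia is scored as fewer abdominal contractions in a group of five animals than in a control group. ED50 is the dose that reduces contractions by 50%, estimated graphically by the Litchfield method. Otherwise the percentage of animals showing analgesia is given.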

[3] = system: Mus musculus; assay: Analgesic activity in tail flick test, oral administration; assay type: functional
Method in brief: (§2)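 Mouse tail-flick test against a noxious heat stimulus (D'Amour–Smith method), with drug given by the stated route. […] Where no exact ED50 was obtained, the percentage of animals showing analgesia is reported.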

[4] = system: Mus musculus; assay: Analgesic activity in tail flick test, subcutaneous administration; assay type: functional; method in brief: as §2
[5] = target: T1, Opioid receptor (Rattus norvegicus, UniProt P33533+P34975+P33535); assay: Inhibition of [3H]naloxone binding to rat brain membrane with 100 mM NaCl.
[6] = target: T1, Opioid receptor; assay: Inhibition of [3H]-Naloxone binding to rat brain membrane without NaCl
[7] = target: T2, Serotonin (5-HT) receptor (Homo sapiens) (UniProt P30939+P41595+Q13639+P28222+P46098+P08908+P28221+P28223+P28335+P28566+P34969+P50406+P47898+A5X5Y0+O95264+Q70Z44+Q8WXA8); assay: Serotonin antagonism in guinea pig 0.5 hr after oral administration.; assay type: functional, organism-based; settings: Cavia porcellus; target entry is the homologue from another species
Method in brief: (§3)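 Guinea pigs were protected against a lethal serotonin dose, per the cited Roemer and Weidmann method. Test substance was given subcutaneously or orally, as named in each line. Protection was assessed at the stated interval after dosing (0.5, 6 or 24 h). ED50 (mg/kg) was estimated graphically by the Litchfield method.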

[8] = target: T2, Serotonin (5-HT) receptor (Homo sapiens); assay: Serotonin antagonism in guinea pig 0.5 hr after subcutaneous administration.; assay type: functional, organism-based; settings: Cavia porcellus; target entry is the homologue from another species; method in brief: as §3
[9] = target: T2, Serotonin (5-HT) receptor (Homo sapiens); assay: Serotonin antagonism in guinea pig 24 hr after subcutaneous administration.; assay type: functional, organism-based; settings: Cavia porcellus; target entry is the homologue from another species; method in brief: as §3
[10] = target: T2, Serotonin (5-HT) receptor (Homo sapiens); assay: Serotonin antagonism in guinea pig 6 hr after oral administration.; assay type: functional, organism-based; settings: Cavia porcellus; target entry is the homologue from another species; method in brief: as §3
[11] = target: T2, Serotonin (5-HT) receptor (Homo sapiens); assay: Serotonin antagonism in guinea pig 24 hr after oral administration.; assay type: functional, organism-based; settings: Cavia porcellus; target entry is the homologue from another species; method in brief: as §3
[12] = target: T2, Serotonin (5-HT) receptor (Homo sapiens); assay: Serotonin antagonism in guinea pig 6 h after subcutaneous administration.; assay type: functional, organism-based; settings: Cavia porcellus; target entry is the homologue from another species; method in brief: as §3
[13] = system: Mus musculus; assay: 5 HTP (5-hydroxytryptophan) antagonism in mouse 0.5 h after subcutaneous administration (0.03-0.1 dose range).; assay type: functional; settings: sc; method in brief: as §1
[14] = system: Mus musculus; assay: 5 HTP (5-hydroxytryptophan) antagonism in mouse 0.5 hr after subcutaneous administration (0.01-0.3 dose range).; assay type: functional; settings: sc; method in brief: as §1
[15] = Mus musculus, po, read-out: ED50
[16] = Mus musculus, Tail, po, read-out: ED50
[17] = Mus musculus, Tail, sc, read-out: ED50

Structure (SMILES)	ED50 [2, 15] [mg/kg]	ED50 [3, 16] [mg/kg]	ED50 [4, 17] [mg/kg]	also measured
CN1CCC(=C2c3ccccc3CCc3sccc32)CC1 [PIZOTYLINE]	–	–	–	ED50 [1]: 0.015 mg/kg
CC(C(=O)N(C)c1ccc(Cl)cc1)C1(O)CCN(CCc2ccccc2Cl)CC1.O=C(O)/C=C/C(=O)O (stereo unspecified)	9.7	> 56	6.8	–
CCOc1ccccc1N(CC)C(=O)C(C)C1(O)CCN(CCc2ccccc2Cl)CC1 (stereo unspecified)	1.8	10	0.26	IC50 [5]: 1.8 nM; IC50 [6]: 0.55 nM
COc1ccccc1NC(=O)C(C)C1(O)CCN(CCc2ccccc2Cl)CC1.O=C(O)/C=C/C(=O)O (stereo unspecified)	5.6	–	> 18	–
CC(C(=O)N(C1CCCCC1)C(C)(C)C)C1(O)CCN(CCc2ccccc2Cl)CC1.O=C(O)/C=C/C(=O)O (stereo unspecified)	< 56	> 56	> 10	–
CC(C(=O)N(C)C1CCCCC1)C1(O)CCN(CCc2ccccc2Cl)CC1 (stereo in doubt; 15)	–	–	–	ED50 [7]: 0.01 mg/kg; ED50 [8]: 0.015 mg/kg; ED50 [9]: 0.028 mg/kg; ED50 [10]: 0.009 mg/kg; ED50 [11]: 0.045 mg/kg; ED50 [12]: 0.007 mg/kg
CCCN(C(=O)C(C)C1(OC(=O)CC)CCN(CCc2ccccc2Cl)CC1)c1ccccc1OC.O=C(O)/C=C\C(=O)O (stereo unspecified)	1	100	32	–
CC(C(=O)NC1CCCCC1)C1(O)CCN(CCc2ccccc2Cl)CC1.O=C(O)/C=C\C(=O)O (stereo unspecified)	> 56	< 56	> 3.2	–
C=CCN(C(=O)C(C)C1(O)CCN(CCc2ccccc2Cl)CC1)C1CCCCC1.O=C(O)/C=C\C(=O)O (stereo unspecified)	< 32	–	4	IC50 [5]: 20 nM; IC50 [6]: 2.4 nM
Br.CCCCCCCN1CCC(O)(C(C)C(=O)N(C)C2CCCCC2)CC1 (stereo unspecified)	> 56	> 100	> 56	–
CCOc1ccccc1N(C)C(=O)C(C)C1(O)CCN(CCc2ccccc2Cl)CC1.O=C(O)/C=C/C(=O)O (stereo unspecified)	1.8	< 32	0.51	IC50 [5]: 10 nM; IC50 [6]: 0.98 nM
Br.CC(C)C(C(=O)N(C)C1CCCCC1)C1(O)CCN(CCc2ccccc2Cl)CC1 (stereo unspecified)	< 56	> 100	> 56	–
Cc1ccc(CCN2CCC(O)(C(C)C(=O)N(C)C3CCCCC3)CC2)cc1.Cl (stereo unspecified)	< 56	100	> 3.2	–
CC(C(=O)N(C)C1CCCCC1)C1(O)CCN(CCc2ccccc2Cl)CC1.O=C(O)/C=C\C(=O)O (single isomer, unassigned; (-))	–	–	–	ED50 [2]: 20 mg/kg; ED50 [3]: 100 mg/kg; ED50 [4]: 42 mg/kg
CCN(C(=O)C(C)C1(O)CCN(CCc2ccccc2Cl)CC1)c1ccccc1OC.O=C(O)/C=C/C(=O)O (stereo unspecified)	56	4.9	0.07	IC50 [5]: 6.3 nM; IC50 [6]: 0.94 nM; ED50 [13]: 0.07 mg/kg
COc1ccccc1N(C)C(=O)C(C)C1(O)CCN(CCc2ccccc2Cl)CC1.O=C(O)/C=C\C(=O)O (stereo unspecified)	18	> 18	0.68	IC50 [5]: 51 nM; IC50 [6]: 3.3 nM
C#CCN(C(=O)C(C)C1(O)CCN(CCc2ccccc2Cl)CC1)c1ccccc1OC.O=C(O)/C=C\C(=O)O (stereo unspecified)	0.56	5.4	0.13	IC50 [5]: 4.2 nM; IC50 [6]: 0.41 nM
COc1ccccc1NC(=O)C(C)(C)C1(O)CCN(CCc2ccccc2Cl)CC1.Cl	< 56	–	> 32	–
CCCCNC(=O)C(C)C1(O)CCN(CCc2ccccc2Cl)CC1 (stereo unspecified)	> 32	< 100	> 18	–
CC(C(=O)N(C)C1CCCCC1)C1(O)CCN(CCc2ccccc2)CC1.Cl (stereo unspecified)	18	> 56	18	–
CC(C(=O)N(C)C1CCCCC1)C1(O)CCN(C)CC1.Cl (stereo unspecified)	> 56	> 100	> 56	–

Structure (SMILES)	ED50 [2, 15] [mg/kg]	ED50 [3, 16] [mg/kg]	ED50 [4, 17] [mg/kg]	also measured
CCCCN(CCCC)C(=O)C(C)C1(O)CCN(CCc2ccccc2Cl)CC1.O=C(O)/C=C/C(=O)O (stereo unspecified)	< 30	< 100	< 50	–
CC(C(=O)N(C)c1cccc(O)c1)C1(O)CCN(CCc2ccccc2Cl)CC1.O=C(O)/C=C/C(=O)O (stereo unspecified)	> 18	–	> 56	–
CC(C(=O)N(C)C1CCCCC1)C1(O)CCN(CCc2ccccc2Cl)CC1.O=C(O)/C=C\C(=O)O (stereo in doubt; 15)	10.8	–	–	IC50 [5]: 450 nM; IC50 [6]: 45 nM; ED50 [14]: 0.07 mg/kg; ED50 [3]: 22 mg/kg; ED50 [4]: 3.2 mg/kg
CN1CC[C@]23c4c5ccc(O)c4O[C@H]2[C@@H](O)C=C[C@H]3[C@H]1C5 [MORPHINE]	1.4	23	3.4	–
C=CCN1CCC(O)(C(C)C(=O)N(C)C2CCCCC2)CC1.O=C(O)/C=C/C(=O)O (stereo unspecified)	1	–	32	–
CCCN(C(=O)C(C)C1(O)CCN(CCc2ccccc2Cl)CC1)c1ccccc1OC.O=C(O)/C=C/C(=O)O (stereo unspecified)	1.8	5.4	0.11	IC50 [5]: 0.66 nM; IC50 [6]: 0.51 nM; ED50 [1]: 0.015 mg/kg
CCCCC(C(=O)N(C)C1CCCCC1)C1(O)CCN(CCc2ccccc2Cl)CC1.O=C(O)/C=C/C(=O)O (stereo unspecified)	> 56	> 100	> 56	–
CC(C(=O)N(C)C1CCCCC1)C1CCN(CCc2ccccc2Cl)CC1.Cl (stereo unspecified)	< 18	37	2.9	–
CN(C(=O)CC1(O)CCN(CCc2ccccc2Cl)CC1)C1CCCCC1.Cl	> 18	< 56	> 3.2	–
CN1CCC(=C2c3ccccc3C=Cc3ccccc32)CC1 [CYPROHEPTADINE]	–	–	–	ED50 [1]: 0.015 mg/kg
CCN(C(=O)C(C)(C)C1(O)CCN(CCc2ccccc2Cl)CC1)c1ccccc1OC.O=C(O)/C=C/C(=O)O	> 18	> 100	> 56	IC50 [5]: 35 nM; IC50 [6]: 7.5 nM
CN(C(=O)C1(C2(O)CCN(CCc3ccccc3Cl)CC2)CC1)C1CCCCC1.O=C(O)/C=C\C(=O)O	> 56	–	10	–
CN(C(=O)C(C)(C)C1(O)CCN(CCc2ccccc2Cl)CC1)C1CCCCC1 [PIPRADIMADOL]	26	> 100	21	IC50 [5]: 825 nM; ED50 [7]: 0.103 mg/kg; IC50 [6]: 550 nM; ED50 [8]: 0.055 mg/kg; ED50 [9]: > 0.1 mg/kg; ED50 [10]: 0.14 mg/kg; ED50 [13]: 0.1 mg/kg; ED50 [11]: 0.135 mg/kg; ED50 [12]: 0.05 mg/kg
C=CCN(C(=O)C(C)C1(O)CCN(CCc2ccccc2Cl)CC1)c1ccccc1OC.O=C(O)/C=C\C(=O)O (stereo unspecified)	0.56	7.6	0.09	IC50 [5]: 2.9 nM; IC50 [6]: 0.41 nM
CC(C(=O)N(C)C1CCCCC1)C1(O)CCN(CCc2ccccc2Cl)CC1 (stereo unspecified) [PIPRAMADOL]	10	100	3.8	–
CCC(=O)OC1(C(C)C(=O)N(C)C2CCCCC2)CCN(CCc2ccccc2Cl)CC1 (stereo unspecified)	< 56	–	< 3.2	–
CN(C(=O)C1(C2(O)CCN(CCc3ccccc3Cl)CC2)CCCC1)C1CCCCC1.O=C(O)/C=C/C(=O)O	> 56	100	> 56	–
CC(C(=O)N(C1CCCCC1)C1CCCCC1)C1(O)CCN(CCc2ccccc2Cl)CC1.Cl (stereo unspecified)	< 56	> 100	> 56	–
Br.COc1cccc(CCN2CCC(O)(C(C)C(=O)N(C)C3CCCCC3)CC2)c1 (stereo unspecified)	> 18	–	18	–
CCCN(C(=O)C(C)C1(O)CCN(CCc2ccccc2Cl)CC1)C1CCCCC1 (stereo unspecified)	< 32	56	> 10	–
